# Compounds with a hit are over-represented: about 2.3% of the library has one in this group of screens.
# Mac1 fbg inh – inhibitors of CD11b/CD18 adhesion to fibrinogen, primary screen, K562 cells, luminescence; Integrin beta-2 (Homo sapiens) + Integrin alpha-M (Homo sapiens), P05107+P11215; ATPlite luminescence; Mn2+ added to activate the integrin; inhibition, % at 10 µM; 93,000 compounds, 0.54% hits; AID 1497, 2009;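 active means primary inhibition of 50% or more at 10 µM, then 40% or more on retest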
# Target sequence (P05107 whole entry, looked up, other chains not shown): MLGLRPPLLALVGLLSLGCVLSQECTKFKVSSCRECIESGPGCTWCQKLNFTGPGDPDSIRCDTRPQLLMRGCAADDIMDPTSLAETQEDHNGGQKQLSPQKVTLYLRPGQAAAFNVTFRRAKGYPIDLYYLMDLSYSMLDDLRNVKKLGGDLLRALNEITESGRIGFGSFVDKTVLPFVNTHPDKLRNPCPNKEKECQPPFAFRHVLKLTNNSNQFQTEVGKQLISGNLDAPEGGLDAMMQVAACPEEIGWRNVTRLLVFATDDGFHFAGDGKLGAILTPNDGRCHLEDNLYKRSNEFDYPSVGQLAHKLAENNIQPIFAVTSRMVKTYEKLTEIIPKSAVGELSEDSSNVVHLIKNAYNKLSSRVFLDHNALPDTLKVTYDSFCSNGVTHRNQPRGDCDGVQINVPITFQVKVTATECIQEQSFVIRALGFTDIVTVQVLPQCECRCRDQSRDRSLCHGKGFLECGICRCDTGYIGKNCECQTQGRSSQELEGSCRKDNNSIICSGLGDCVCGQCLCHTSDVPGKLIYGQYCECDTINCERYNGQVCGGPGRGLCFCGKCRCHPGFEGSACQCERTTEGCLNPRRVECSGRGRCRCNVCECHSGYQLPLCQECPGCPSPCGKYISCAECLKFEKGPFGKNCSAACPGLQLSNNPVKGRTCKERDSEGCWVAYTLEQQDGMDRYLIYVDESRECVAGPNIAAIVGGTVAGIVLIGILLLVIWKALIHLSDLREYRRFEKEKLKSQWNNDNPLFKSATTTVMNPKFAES
# E coli WT exp – growth inhibitors of wild-type E. coli, primary screen, strain BW25113, expanded library, OD600 | 98,000 compounds, 0.15% hits | OD600 absorbance | growth inhibition, % at 100 µM;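 active means growth inhibition above about 50% at one test dose, limit read from the data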;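 further: growth measured after 20 h incubation at 37 °C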
# Pyk2 oligo antag – antagonists of Pyk2 self-association, primary screen, Q293 cells, FERM NanoBiT luminescence, HTS; Protein-tyrosine kinase 2-beta (Homo sapiens), Q14289; stronger effect = lower value; z-score (the deposit names both 25 µM and 10 µM); 99,000 compounds, 0.83% hits; AID 1347419, 2020;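 active means Z-score of -3 or lower, scaled per plate to the spread of control and sample wells; inactive means z-score above -3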;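 further: negative z-score means lost luminescence so less FERM oligomerization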
# CD11b adhes enh – enhancers of CD11b/CD18 adhesion to fibrinogen, primary screen, K562 cells, luminescence; activation, % at 10 µM; Integrin beta-2 (Homo sapiens) + Integrin alpha-M (Homo sapiens), P05107+P11215; AID 1499, 2009; 93,000 compounds, 0.07% hits; ATPlite luminescence;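 active means 10 µM primary screen giving 50% or more activity, confirmed by 40% or more on retest at that dose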
# tolC growth inh – growth inhibitors of E. coli tolC mutant, primary screen, strain BW25113 ΔtolC::kan, 384-well; OD615; growth inhibition, % at 10 µM (by protocol); 65,000 compounds, 2.2% hits;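 active means growth inhibition at or above a cutoff equal to the mean over every tested compound plus 3 SD, cut at about 60% in these data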;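 further: growth measured after 20 h incubation at 37 °C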
#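 System: E. coli ΔtolC::kan strain BW25113; Buffer or medium: LB broth supplemented with 50 µg/mL kanamycin; Compound: 10 µM final, single dose; Incubation: bacterial growth with compound for 20 h at 37 °C; Signal: A615 absorbance measurement; Evaluation: growth inhibition in percent.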
# * marks the source's active call; other numbers are inactive results; x = not tested or not shown.
SMILES,Mac1 fbg inh,E coli WT exp,Pyk2 oligo antag,CD11b adhes enh,tolC growth inh
O=c1c2ccccc2nc(SCc2ccc([N+](=O)[O-])cc2)n1CCCO,-4,x,-1.1,3,x
O=C1c2[nH]nc(-c3ccccc3O)c2C(c2cccc(O)c2)N1Cc1ccco1 (stereo unspecified),11,18,-2.5,7,x
COc1cc2c(C(=O)N3CCN(c4cccc(Cl)c4)CC3)cn(CC(C)C)c(=O)c2cc1OC,-20,-5,-1.6,-2,x
CCOc1ccc(C(=O)CCC(=O)O)cc1,x,-8,-0.31,x,x
CN(C)c1ccc(C(=O)n2nnc3ccccc32)cc1,7,-8,1.6,-4,x
O=C(CSc1nc2ccccc2c(=O)n1-c1ccc(F)cc1)NCc1ccco1,13,3,0.86,-1,x
c1ccc(CN2CCN(c3nc(-c4ccccc4)nc(-n4ccnc4)n3)CC2)cc1,6,-5,-0.62,0,65*
O=C(Nc1ccc2c(c1)OCO2)c1ccc(COc2ccc3c(c2)CCC3)o1,x,-1,0.5,x,72*
O=C(O)c1cnc(-c2ccccc2)nc1Sc1cccc(Cl)c1,62*,3,-0.8,-6,x
CC(=O)c1c(C)[nH]c(C(=O)CSc2nnc(-c3ccc(Cl)cc3)n2CC2CCCO2)c1C (stereo unspecified),4,-1,-0.09,0,x
Cc1noc(C)c1CSc1nc2ccccc2nc1NS(=O)(=O)c1ccc(Cl)cc1,98*,-6,-0.92,-8,49
CCOC(=O)C1=C(C)NC(SCC(N)=O)=C(C#N)C1c1cccs1 (stereo unspecified),x,22,-1.3,x,x
CCOC(=O)N1CCN(S(=O)(=O)c2ccc(OCC)c3ccccc23)CC1,6,-13,-1.6,-1,65*
COc1ccc(-c2nc3oc4cc(OC)ccc4c(=O)c3c(=O)n2Cc2ccco2)cc1,24,-14,-2.7,1,95*
COc1ccc(-c2noc(Cc3ccc(Cl)cc3)n2)cc1OC,-1,-12,x,1,63*
CCOc1cc2c3c(c1)C1(C(=O)N3C(C)(C)C=C2C)C(C#N)=C(N)Oc2cc(O)ccc21 (stereo unspecified),12,2,-0.68,-8,57
COc1ccc(N2CCN(Cc3nc(N)nc(Nc4ccc(C)c(Cl)c4)n3)CC2)cc1,13,1,-0.37,-1,32
Cc1ccc2nc(NC(=O)CN(C)S(=O)(=O)c3cccc4nsnc34)sc2c1,-25,1,0.91,6,-16
O=C1CCCc2nc(N3CCN(c4ccccc4)CC3)ncc21,-3,-7,0.53,2,-8
CCOC(=O)Cn1c(-c2cccnc2Cl)nc2cc(Cl)c(Cl)cc21,-2,-4,-3.8*,-6,x
COc1c(Cl)cc(-c2noc(C)c2C(=O)NCCc2ccc(C)cc2)cc1Cl,-8,1,x,-8,x
COc1cc(NS(=O)(=O)c2ccc(NC(=S)NC(=O)CC(C)C)cc2)nc(OC)n1,x,x,0.8,x,x
COc1ccc(NC(=O)N2CCC(c3nc(-c4cccs4)no3)CC2)cc1,-20,8,-0.3,-3,20
Cc1ccc(CNC(=O)CCCn2c(=O)c3ccccc3n(CC(=O)NCc3ccco3)c2=O)cc1,x,-5,-0.35,x,0
C#CCn1c(S(=O)(=O)Cc2ccc(C)cc2)nc(-c2ccccc2)c1-c1ccccc1,-2,-19,-3.4*,5,x
SMILES,Mac1 fbg inh,E coli WT exp,Pyk2 oligo antag,CD11b adhes enh,tolC growth inh
O=c1[nH]c(=O)n(Cc2ccccc2)c2c1C(C(F)(F)F)(C(F)(F)F)N=C(c1ccco1)N2,x,1,-3.5*,x,x
CCCCC(=O)Nc1cccc(-c2nnc(-c3ccccc3)o2)c1,-2,-5,-1.6,4,68*
CCOC(=O)N/N=C\c1ccc([N+](=O)[O-])o1,x,100*,0.67,x,x
N#Cc1cn(CCOc2ccc(F)cc2)c2ccccc12,x,x,-2.1,x,x
CCOC(=O)c1cc2c(ccn2C)n1Cc1ccccc1C,-47,-10,-0.88,-1,69*
O=C1CCC([N+](=O)[O-])C(c2ccc(Cl)cc2Cl)N1 (stereo unspecified),-7,-2,0.74,1,x
Cc1ccc(-c2nnc(SCC(=O)N3CC(C)CC(C)C3)o2)cc1C (stereo unspecified),x,-8,x,x,97*
O=Nc1c2nc3ccccc3n(O)c-2c2ccccc12,5,2,-2.3,-2,87*
COc1ccc(C(=O)Nn2cnc3scc(-c4cccs4)c3c2=O)c(O)c1,x,-5,-1.3,x,75*
CCC(C)n1c(NC(=O)c2ccccc2)c(C#N)c2nc3ccccc3nc21 (stereo unspecified),x,x,-0.5,x,x
CC(C)COC(=O)c1cccc2c1-c1ccccc1/C2=N\O,x,x,-2.6,x,x
Cc1sc2ncnc(N3CCN(CCOc4ccc(Cl)cc4)CC3)c2c1C,99*,-19,0.44,-9,x
CCCOc1ccccc1NC(=O)c1c(-c2ccccc2)noc1C,-18,5,x,2,72*
CCN(CC)C(=O)CSc1nc2cc3c(cc2c(=O)n1Cc1ccc2c(c1)OCO2)OCO3,-46,-2,-3.1*,13,-8
COCCN1C(=O)c2ccccc2C(C(=O)Nc2ccc3c(c2)OCCO3)C1c1ccc(F)cc1 (stereo unspecified),x,-1,-3.4*,x,x
O=C(Nc1nncs1)C1COc2ccccc2O1 (stereo unspecified),-2,-12,-0.5,1,-3
CN(C)/C=N/c1cnc(C(=O)c2ccc(Cl)cc2)n1C,-5,5,0.46,-3,1
C=CCOC(=O)C1=C(C)NC(SC)=C(C#N)C1c1ccc(OCC)cc1 (stereo unspecified),-2,0,-3.1*,1,19
COc1ccc(C(=O)N/N=C/c2ccc3cccc(OCc4ccccc4)c3n2)cc1,18,-22,-4*,-1,x
CCc1nc2ccccc2c(C(=O)OCC(=O)Nc2cccc(S(=O)(=O)N3CCOCC3)c2)c1C,x,-7,-4.7*,x,x
Cc1cccc2cc(CN(CC3CCCO3)C(=O)NC3CCCCC3)c(=O)[nH]c12 (stereo unspecified),16,9,-0.81,0,20
Cc1cc(N2CCN(c3ccccc3)CC2)nc(N)n1,x,x,0.13,x,x
COc1ccccc1N1CCN(C(=O)CCCN2C(=O)c3cccc4cccc(c34)C2=O)CC1,18,x,x,2,x
O=[N+]([O-])c1ccc(C(=Nc2cccc3ccccc23)N2CCOCC2)cc1,x,-5,-3.5*,x,x
COc1ccc(C(=O)NCC(=O)NCC2COc3ccccc3O2)cc1 (stereo unspecified),-1,-2,-0.54,-3,x
Cc1ccc2cccc(S(=O)(=O)Nc3ccc4c(c3)OCO4)c2n1,-1,-11,-0.82,3,3
CCOC(=O)C1CN(c2cc3c(cc2F)c(=O)c(C(=O)O)cn3CC)OC1C(=O)OCC (stereo unspecified),1,10,0.46,-4,98*
COc1ccc(-c2cnc(N)n2CC2CCCO2)cc1 (stereo unspecified),30,14,-0.04,1,64*
Cc1ccc(Cl)cc1N1CCN(S(=O)(=O)c2ccc3c(c2)OCCO3)CC1,13,-17,-4.2*,2,25
COc1cccc(N(C(=O)Cn2nnc(-c3cccs3)n2)C(C(=O)NC(C)C)c2ccc(C)o2)c1 (stereo unspecified),x,-3,-3.5*,x,x

# From PubChem BioAssay
